Shown are actives, neighbours in structure and some others; about 1.4% of the full set was active somewhere.
GSK3B inh: human GSK3beta kinase inhibitors, primary screen, biochemical, cell-free homogeneous, HTS | GST-GSK3beta kinase, ADP-Glo luminescence, 60 min; active compounds read low | Glycogen synthase kinase-3 beta (Homo sapiens), P49841 | 300,000 compounds, 0.038% hits | activity score (negative = inhibition), % at 10 µM;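 active = more than half of replicate wells score below -50%, meaning over 50% inhibition versus plate controls; inconclusive = some replicates but at most half score below -50%; inactive = no replicate scores below -50%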
Target sequence (P49841 whole entry, looked up): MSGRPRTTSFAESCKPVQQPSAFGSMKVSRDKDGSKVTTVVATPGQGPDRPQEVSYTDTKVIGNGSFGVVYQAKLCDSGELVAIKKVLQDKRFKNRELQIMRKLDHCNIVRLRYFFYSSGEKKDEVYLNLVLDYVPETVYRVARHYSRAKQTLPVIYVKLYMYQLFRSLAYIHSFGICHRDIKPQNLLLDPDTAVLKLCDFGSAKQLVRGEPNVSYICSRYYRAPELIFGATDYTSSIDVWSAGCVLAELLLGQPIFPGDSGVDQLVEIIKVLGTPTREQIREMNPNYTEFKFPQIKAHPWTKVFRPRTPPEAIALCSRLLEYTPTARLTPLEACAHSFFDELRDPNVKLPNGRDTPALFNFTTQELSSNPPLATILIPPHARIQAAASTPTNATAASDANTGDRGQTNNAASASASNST
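Test system: GST-tagged human GSK3beta kinase, cell-free; evaluation: activity score scaled between in-plate DMSO and GW8510 controls; measured by: ADP-Glo luminescence; incubation: 60 min reaction, RT; benchmarks: DMSO and 20 µM GW8510; reagent: peptide substrate plus 25 µM ATP (final); medium: Tris/MgCl2 kinase buffer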
CDK5 p35 inh: inhibitors of human CDK5/p35 kinase, primary screen, biochemical, single concentration. inhibition, % at 10 µM. Recombinant CDK5/p35, ADP-Glo luminescence, 60 min. 330,000 compounds, 0.01% hits. AID 488839, 2010;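 active = highest replicate inhibition of at least 50% and at least 75% of replicates reaching 50%; inconclusive = only one of the two criteria met; inactive = both criteria failed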
STK33 kinase inh: inhibitors of purified STK33 kinase, primary screen, biochemical, ADP-Glo luminescence, homogeneous, cell-free | inhibition, % at 10 µM | 320,000 compounds, 0.073% hits | AID 2661, 2010 | MBP phosphorylation | Serine/threonine-protein kinase 33 (Homo sapiens), Q9BYT3;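 active = inhibition at or above 25%, using the most active replicate where run in duplicate; inactive = inhibition below 25%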
GSIS activator: GLuc luminescence reporter in INS-1E cells, primary screen for activators of glucose-dependent secretion of insulin; INS-1E GLuc reporter insulin secretion, 2-3 h; activation, % at 16.6 µM; 370,000 compounds, 0.61% hits;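 active = lowest replicate activation of at least 40%, so every replicate reaches that level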
HIV Env fusion: inhibitors of HIV-1 Env-driven cell-cell fusion, primary screen, HeLa-JRFL effector, CEM21 target cells, luciferase; inhibition, % at 12.3 µM; 360,000 compounds, 1.1% hits; AID 651610, 2012;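 active = mean replicate inhibition score of at least 50 and every replicate individually at or above 50; inconclusive = only one of the two criteria met; inactive = mean below 50 and not all replicates reaching 50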
GSK3A inh: blockers of GSK3A enzyme activity – biochemical, luminescence, cell-free homogeneous, HTS, primary screen; GSK-3 alpha kinase, ADP-Glo luminescence, 60 min; 320,000 compounds, 0.1% hits; inhibition, % at 10 µM;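 active = more than half of replicates show inhibition above 20%; inconclusive = some but at most half of replicates above 20% inhibition; inactive = no replicate shows inhibition above 20%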;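 note: GST-tagged GSK-3 alpha with peptide substrate and 25 µM ATP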
Numbers stand for hits; n = inactive; u = inconclusive; x = not tested or not shown; [ ] = another dose, or the depositor's remark.

SMILES | GSK3B inh | CDK5 p35 inh | STK33 kinase inh | GSIS activator | HIV Env fusion | GSK3A inh
CCc1nc2nc(C)cc(C)n2c1Nc1ccc(OC)cc1 | x | x | x | n | n | x
CCn1c2ccccc2c2cc(CNCc3ccc(OC)cc3OC)ccc21 | n | n | n | n | 56.4 | n
CCCC#Cc1cnc2c(c1)C(=O)N([C@@H](C)CO)C[C@@H](C)[C@@H](CN(C)C(=O)c1cnccn1)O2 | x | x | x | n | n | x
COc1ccc(-c2c[n+](CC(=O)OC3CC(C)CCC3C(C)C)c3n2CCC3)cc1 (configuration not stated) | n | n | n | n | 60.2 | n
O=C(C[C@H]1CC[C@H]2[C@@H](COC[C@H](O)CN2CC2CCCC2)O1)NCC1CC1 | x | x | x | n | x | x
Cc1ccsc1/C=N\Nc1cn[nH]c(=O)c1Cl | n | n | n | n | 56 | n
COc1ccc(NC(=O)N[C@H]2CC[C@@H](CCNC(=O)c3ccccc3F)O[C@@H]2CO)cc1 | x | x | x | n | n | x
CCOC(=O)N1CCN(C(=O)COc2cccc3c2CCN(Cc2ccc(F)cc2)C3=O)CC1 | n | n | n | n | 57 | n
O=C(NC(c1ccc(F)cc1)c1ccc2ccccc2n1)C1CCN(Cc2cccc(C(F)(F)F)c2)CC1 (configuration not stated) | x | x | x | x | 75 | x
CC1(C)Cc2c(cnn2-c2ccccc2)C(NC(=O)CCN2CCCC2=O)C1 (configuration not stated) | n | n | n | 41 | n | n
CCOC(=O)c1cc2sccc2n1CC(=O)N1CCc2ccccc21 | n | n | n | n | 62 | n
O=C(N/N=C/c1sc(N2CCOCC2)nc1-c1ccccc1)c1ccc(O)cc1 | n | n | n | n | n | n
COC(=O)C1=C(C)N(Cc2ccc(C(F)(F)F)cc2)C(=NCc2ccc(OC)cc2)NC1c1cccc(Cl)c1 (configuration not stated) | x | x | x | x | n | x
CC(C)NC(=O)Nc1ccc2c(c1)C(=O)N([C@H](C)CO)C[C@H](C)[C@H](CN(C)C(=O)NC1CCCCC1)OCCCC[C@@H](C)O2 | x | x | x | n | n | x
O=C(Nc1ccc(OCC(F)(F)C(F)F)c(C(F)(F)F)c1)c1ccccc1O | n | n | n | x | 78 | n
C[C@@H]1CN([C@@H](C)CO)C(=O)Cc2cc(NC(=O)Nc3ccc4c(c3)OCO4)ccc2O[C@H]1CN(C)C(=O)Nc1ccc(F)cc1 | x | x | x | n | n | x
CC(C)(C)c1ccc(N/N=C(\C#N)S(=O)(=O)C(C)(C)C)cc1 | n | n | n | n | n | n
O=S(=O)(Nc1cccc(-c2ccc3nncn3n2)c1)c1cccc(F)c1 | n | n | n | n | n | n
CCOC(=O)C1=C(C)N=C2c3ccccc3C(=O)C2C1c1ccc(Cl)cc1 (configuration not stated) | n | n | n | x | 84 | n
COc1ccc(/C=C/c2nc(S(=O)(=O)c3ccccc3)c(NCCCN(C)C)o2)cc1OC | n | n | n | n | 74 | n
N#C[C@H]1[C@H](c2ccc(C#CC3CCCC3)cc2)[C@@H](CO)N1C(=O)Nc1ccc(F)cc1 | x | x | x | n | 55.6[16.7 µM] | x
Cc1sc2ncnc(N3CCC(C(=O)Nc4cc(S(C)(=O)=O)ccc4Cl)CC3)c2c1C | n | n | n | n | 92 | n
C[C@H]1CN([C@@H](C)CO)C(=O)Cc2cc(NC(=O)Nc3cccc4ccccc34)ccc2O[C@H]1CN(C)S(=O)(=O)c1ccc(F)cc1 | x | x | x | n | 59[16.7 µM] | x
Cc1cccc(S(=O)(=O)N2C[C@H](O)COC[C@@H]3O[C@@H](CC(=O)NCc4ccc5c(c4)OCO5)CC[C@H]32)c1 | x | x | x | n | x | x
Cc1nn(-c2nccs2)c2c1C(=O)CC(C)(C)C2Br (configuration not stated) | x | 56 | x | n | n | x
SMILES | GSK3B inh | CDK5 p35 inh | STK33 kinase inh | GSIS activator | HIV Env fusion | GSK3A inh
COc1cccc(CNCc2ccc(OC)cc2OC)c1 | n | n | n | n | n | n
CN1CCC(N(C)C(=O)c2ccc(Cl)c(S(=O)(=O)N3CCCCC3)c2)CC1 | x | n | x | n | n | x
CCCCCCCCN1C(=O)[C@H](CC(=O)N2CCOCC2)C[C@@]2(C(=O)OC)CC(C)(C)CC=C12 | x | x | x | n | n | x
O=C(C[C@H]1CC[C@H](NC(=O)Cc2ccccn2)[C@H](CO)O1)NCCc1ccncc1 | x | x | x | n | n | x
CCC(=O)N1CC2(CN(Cc3cccnc3)C2)c2c(n(C)c3cc(OC)ccc23)[C@H]1CO | x | x | x | n | x | x
Cc1onc(-c2ccccc2)c1C(=O)NC(=S)NNC(=O)c1ccc(O)cc1 | n | n | n | n | 68.8 | n
CCOC(=O)[C@@H]1[C@H]2COc3cc(OC)ccc3[C@H]2N2C(=O)N(c3ccc(C(F)(F)F)cc3)C(=O)[C@]12C | x | n | n | n | 109 | n
CC1CCC(NCCNC(=O)c2ccco2)CC1 (configuration not stated) | n | n | n | 44 | n | n
CCCCn1c(N2CCCC2)nc2c1c(=O)[nH]c(=O)n2C | n | n | n | 84.3 | n | n
COc1cc(/C=N/NC(=O)CCn2c3ccccc3c3ccccc32)cc(OC)c1OC | n | n | x | n | n | x
COc1ccc2c3c(n(C)c2c1)[C@H](CO)N(C(C)=O)CC31CCN(C(=O)Nc2ccc(F)cc2)CC1 | x | x | x | n | x | x
COc1cc(/C=N/NC(=O)CCn2nc(C)cc2C)ccc1O | n | n | n | x | n | n
COc1ccc2cc(C=NS(=O)(=O)c3ccc(C)cc3)n(C)c2c1 | x | n | n | n | 58.6 | n
CCC(=O)Nc1ccc2c(c1)C(=O)N(C)C[C@H](OC)[C@@H](C)CN(C(=O)Cc1ccccn1)[C@H](C)CO2 | x | x | x | n | x | x
CCCCCCCCCn1c2c(c(=N)c3c1CCC3)CCC2 | n | n | n | x | x | n
Cc1ccc(S(=O)(=O)N(C)C[C@@H]2Oc3ccc(NS(=O)(=O)c4ccc(Cl)cc4)cc3C(=O)N([C@@H](C)CO)C[C@H]2C)cc1 | x | x | x | n | 64[16.7 µM] | x
CC(=O)Nc1ccc(N(C(=O)Cc2c[nH]c3ccccc23)C(C(=O)NC2CCCCC2)c2ccco2)cc1 (configuration not stated) | n | n | n | n | n | n
